Experimental data: ChEMBL document CHEMBL4414566, “Cytotoxicity and Anti-inflammatory Properties of Apigenin-Derived Isolaxifolin” (J Nat Prod, 2019)
The source made the active and inactive calls. No cut-off for these calls is given here.

Columns and labels:
L02 = assay: Cytotoxicity against human LO2 cells assessed as reduction in cell viability at 6.2 to 30.9 uM incubated for 48 hrs by methylene blue assay; assay type: cell-based; conditions: l02, 48 h
In short: (§1)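 MDA-MB-231, MCF-7, HepG2 and LNCaP cells were grown in DMEM; HCT-116 and LO-2 in RPMI-1640; all with 10% FBS at 37 °C, 5% CO2. Cells seeded at 1.5 × 10^5 cells/mL and incubated overnight (~12 h), then exposed to 6.2–30.9 μM or 23.1–185.0 μM (final DMSO <0.1%) for 48 h. Read by methylene blue staining; viability = Abs treated/Abs untreated × 100%, triplicate.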

MDA-MB-231 [1] = assay: Induction of apoptosis in human MDA-MB-231 cells assessed as necrotic cells at 12.4 uM incubated for 48 hrs by annexin V-FITC/PI based flow cytometric analysis (Rvb= 0.74%); assay type: functional
HCT-116 = assay: Antiproliferative activity against human HCT116 cells assessed as cell viability at >34.6 uM incubated for 48 hrs by methylene blue assay relative to control; assay type: functional; in short: as §1
MDA-MB-231 [2] = assay: Induction of apoptosis in human MDA-MB-231 cells assessed as late apoptotic cells at 8.6 uM incubated for 48 hrs by annexin V-FITC/PI based flow cytometric analysis (Rvb= 2.82%); assay type: functional
MDA-MB-231 [3] = assay: Induction of apoptosis in human MDA-MB-231 cells assessed as increase in late apoptotic cells population incubated for 48 hrs by annexin V-FITC/PI based flow cytometric analysis; assay type: functional, cell-based
MDA-MB-231 [4] = assay: Induction of mitochondrial membrane potential loss in human MDA-MB-231 cells assessed as cell population with intact mitochondrial membrane potential by measuring red fluorescence at 12.4 uM incubated for 48 hrs by JC1 staining based flow cytometric analysis (reference value: 92.04%); assay type: functional
In short: (§2)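 MDA-MB-231 cells in DMEM/10% FBS exposed 48 h to 0, 8.6, 12.4 or 17.3 μM. Harvested cells stained with JC-1 for 15 min in the dark, then analysed by flow cytometry. Excitation 488 nm; green emission read at 525 nm, red at 590 nm. Output given as percent green-to-red fluorescence intensity ratio. Triplicate, mean ± SD.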

MDA-MB-231 [5] = assay: Induction of cell cycle arrest in human MDA-MB-231 cells assessed as accumulation of cells at G0/G1 phase at 17.3 uM incubated for 48 hrs by PI/RNase staining based flow cytometric analysis (reference value: 50.4%); assay type: functional
In short: (§3)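 Cell-cycle analysis: MDA-MB-231 cells were preincubated 24 h, then treated with 8.6, 12.4 or 17.3 μM for 48 h. Cells were pelleted, fixed in 75% ethanol at −20 °C overnight, and stained with PI/RNase for 15 min in the dark at ambient temperature. About 10 000 cells per well were analyzed by flow cytometry for DNA content.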

MDA-MB-231 [6] = assay: Induction of apoptosis in human MDA-MB-231 cells assessed as early apoptotic cells at 8.6 uM incubated for 48 hrs by annexin V-FITC/PI based flow cytometric analysis (Rvb= 0.24%); assay type: functional
MDA-MB-231 [7] = assay: Induction of apoptosis in human MDA-MB-231 cells assessed as late apoptotic cells at 12.4 uM incubated for 48 hrs by annexin V-FITC/PI based flow cytometric analysis (Rvb= 2.82%); assay type: functional
MDA-MB-231 [8] = assay: Induction of apoptosis in human MDA-MB-231 cells assessed as early apoptotic cells at 17.3 uM incubated for 48 hrs by annexin V-FITC/PI based flow cytometric analysis (Rvb= 0.24%); assay type: functional
MDA-MB-231 [9] = assay: Induction of cell cycle arrest in human MDA-MB-231 cells assessed as accumulation of cells at G2/M phase at 17.3 uM incubated for 48 hrs by PI/RNase staining based flow cytometric analysis (reference value: 10.4%); assay type: functional; in short: as §3
MDA-MB-231 [10] = assay: Induction of mitochondrial membrane potential loss in human MDA-MB-231 cells incubated for 48 hrs by JC1 staining based flow cytometric analysis; assay type: functional, cell-based; in short: as §2
MDA-MB-231 [11] = assay: Induction of mitochondrial membrane potential loss in human MDA-MB-231 cells cell population with mitochondrial membrane potential collapse by measuring green fluorescence at 12.4 uM incubated for 48 hrs by JC1 staining based flow cytometric analysis (reference value: 7.96%); assay type: functional; in short: as §2
RAW264.7 [12] = assay: Antiinflammatory activity in mouse RAW264.7 cells assessed as reduction in LPS-induced IL6 production at 0.8 to 3.1 uM preincubated with LPS for 24 hrs followed by compound addition and measured after 24 hrs by ELISA; assay type: functional, cell-based
In short: (§4)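 Murine RAW 264.7 macrophages, 1 × 10^5/well, 4 h settling, then LPS (1.0 μg/mL) for 24 h. Medium was swapped for test solutions (0.8–3.1 μM or 2.3–9.2 μM), or DXM 254.8 μM as positive control, for another 24 h. Secreted NO was measured by Griess assay; TNF-α and IL-6 by ELISA. Run in triplicate, mean ± SD.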

MDA-MB-231 [13] = assay: Induction of mitochondrial membrane potential loss in human MDA-MB-231 cells cell population with mitochondrial membrane potential collapse by measuring green fluorescence at 8.6 uM incubated for 48 hrs by JC1 staining based flow cytometric analysis (reference value: 7.96%); assay type: functional; in short: as §2
MCF7 = assay: Antiproliferative activity against human MCF7 cells assessed as cell viability at 24.2 uM incubated for 48 hrs by methylene blue assay relative to control; assay type: functional; conditions: MCF7, 48 h, read-out: Activity; in short: as §1
MDA-MB-231 [14] = assay: Induction of apoptosis in human MDA-MB-231 cells assessed as viable cells at 12.4 uM incubated for 48 hrs by annexin V-FITC/PI based flow cytometric analysis (Rvb= 96.21%); assay type: functional; conditions: MDA-MB-231, 48 h, read-out: Activity
RAW264.7 [15] = assay: Antiinflammatory activity in mouse RAW264.7 cells assessed as reduction in LPS-induced TNFalpha production at 0.8 to 3.1 uM preincubated with LPS for 24 hrs followed by compound addition and measured after 24 hrs by ELISA; assay type: functional, cell-based; in short: as §4
MDA-MB-231 [16] = assay: Induction of mitochondrial membrane potential loss in human MDA-MB-231 cells assessed as cell population with intact mitochondrial membrane potential by measuring red fluorescence at 17.3 uM incubated for 48 hrs by JC1 staining based flow cytometric analysis (reference value: 92.04%); assay type: functional; in short: as §2
RAW264.7 [17] = assay: Antiinflammatory activity against LPS-activated mouse RAW264.7 cells assessed as reduction in TNFalpha mRNA expression at 3.1 uM preincubated with LPS for 24 hrs followed by compound addition and measured after 24 hrs by qRT-PCR analysis; assay type: functional, cell-based
In short: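 RAW 264.7 cells (DMEM, 10% FBS, 37 °C, 5% CO2) seeded at 1 × 10^5/well and held 4 h. LPS 1.0 μg/mL was added for 24 h, then medium was replaced with test agent (0.8, 1.6, 3.1 μM or 2.3, 4.6, 9.2 μM) for 24 h. TNF-α and IL-6 transcripts were quantified by real-time qPCR against GAPDH. Triplicates, mean ± SD.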

MDA-MB-231 [18] = assay: Induction of cell cycle arrest in human MDA-MB-231 cells assessed as accumulation of cells at G2/M phase at 8.6 uM incubated for 48 hrs by PI/RNase staining based flow cytometric analysis (reference value: 10.4%); assay type: functional; in short: as §3
RAW264.7 [19] = assay: Antiinflammatory activity in mouse RAW264.7 cells assessed as inhibition of LPS-induced NO production at 0.8 to 3.1 uM measured after 24 hrs by griess reagent based assay; assay type: functional, cell-based; in short: as §4

With `CC(C)=CCc1c2c(c(O)c3c(=O)cc(-c4ccc(O)cc4)oc13)C=CC(C)(C)O2` [LAXIFOLIN] the Activity (L02) was “Non-Toxic”, the Activity (MDA-MB-231 [1]) was 1.19% and the Activity (HCT-116) was 20%. For the same molecule, the Activity (MDA-MB-231 [2]) was 9.8%, the Activity (MDA-MB-231 [3]) was “Dose-dependent effect” and the Activity (MDA-MB-231 [4]) was 84.3%. It also gave an Activity (MDA-MB-231 [5]) of 63.3%, an Activity (MDA-MB-231 [6]) of 0.87% and an Activity (MDA-MB-231 [7]) of 12.89%. For the same molecule, the Activity (MDA-MB-231 [8]) was 0.96%, the Activity (MDA-MB-231 [9]) was 9.87% and the Activity (MDA-MB-231 [10]) was “Dose-dependent effect”. The Activity (MDA-MB-231 [11]) was 15.7%, the Activity (RAW264.7 [12]) was “Active” and the Activity (MDA-MB-231 [13]) was 16.49%. For the same molecule, the viability at 24.2 µM (MCF7) was 20%, the viability at 12.4 µM (MDA-MB-231 [14]) was 85.3% and the Activity (RAW264.7 [15]) was “Active”. For the same molecule, the Activity (MDA-MB-231 [16]) was 73.25%, the Activity (RAW264.7 [17]) was “Active” and the Activity (MDA-MB-231 [18]) was 11%. For the same molecule, the inhibition (RAW264.7 [19]) was “Active”.
